SR-BI uptake up: enhances SR-BI lipid uptake from DiI-HDL; activation, % at 12.5 µM; CHO ldlA[mSR-BI] cells, DiI-HDL uptake fluorescence, 3 h; 100 = double the neutral-control signal; hit rate 0.096% among 320,000;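 active means mean replicate activation of at least 60% and every replicate at or above 60%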;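 further: 0% = median plate neutral-control signal and 100% = twice that signal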
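Material – SR-BI-overexpressing, LDLR-lacking CHO cells · Medium – BSA-supplemented, HEPES-buffered Ham's F12, pH 7.4 · Doses – single concentration · Times – compound with DiI-HDL co-incubation, 3 h at 37 °C · Measured by – bottom-read fluorescence, 550/595 nm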
TMEM16A act: activators or potentiators of mouse TMEM16A chloride channel. Q8BHY3. B-score at 10 µM. HEK293 TMEM16A/YFP-H148Q/I152L, iodide quench fluorescence; hits give low values. hit rate 0.3% among 340,000;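 active means fluorescence-ratio B-score plate-corrected deviation score at least 3 library SD below zero, with starting fluorescence score within 5 deviations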;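 further: channel opened by trigger with iodide after compound preincubation; score built on the fluorescence ratio of max minus min over baseline; more negative score means more quench and so TMEM16A activation or potentiation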
FID counter: counter-screen for HCV NS3 helicase inhibitors: DNA intercalator displacement; DNA fluorescent intercalator displacement, fluorescence; inhibition, % at 7.9 µM; hit rate 0.17% among 290,000; AID 1845; in the data active means inhibition above about 37%;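 further: 0% = vehicle and 100% = reference compound; higher means more ethidium bromide displaced from hairpin DNA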
Kir21 inh: blocks the mouse Kir2.1 inward-rectifier potassium channel | AID 1672 | B-score at 10 µM | hit rate 0.85% among 310,000 | P35561 | HEK293-Kir2.1, FluxOR thallium flux fluorescence; hits give low values;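 active means fluorescence ratio B-score at or below minus 3 SD of library scores, with starting-brightness B-score within 2 SD, cut at about -4.2 in these data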;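 further: channel flux triggered by added potassium and thallium sulfate stimulus; B-score of peak minus minimum fluorescence over baseline after thallium stimulus; more negative B-score means stronger Kir2.1 block with less thallium influx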
ANO1 block: blocks the mouse calcium-activated chloride channel TMEM16A; hit rate 1.2% among 310,000; HEK293 TMEM16A/YFP iodide influx fluorescence, ionomycin; normalized B-score (activity score, 25-100; higher = stronger inhibition) at 10 µM; Q8BHY3;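 active means ratio plate-corrected score three or more library SD toward inhibition, starting fluorescence score within five deviations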;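 further: score derived from kinetic fluorescence span divided by baseline fluorescence per well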
SR-BI DiI inh: inhibitors of mouse SR-BI mediated HDL lipid uptake | ldlA[mSR-BI] CHO cells, DiI-HDL uptake fluorescence, 3 h | inhibition, % at 12.5 µM | hit rate 0.96% among 320,000;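 active means mean replicate inhibition of at least 70% and a set share of replicates each scoring 70 or more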;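 further: 0% = median of neutral control wells and 100% = median of positive control wells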
TMEM16A reconf: TMEM16A (mouse) chloride channel inhibition, re-confirmation; shares compounds with ANO1 block; HEK293 TMEM16A/YFP-H148Q, iodide quench fluorescence; ionomycin added to raise cell calcium; inhibition, % at 10 µM; hit rate 39% among 2,300;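 active means mean duplicate percent inhibition, scaled so buffer wells are 0 and the reference blocker 100, over three buffer SD above buffer mean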
TMEM16A Ca cntr: calcium mobilization counter-screen hit for TMEM16A inhibitor series; shares compounds with ANO1 block; TMEM16A/YFP HEK293, Fluo4 calcium mobilization; calcium response (% of ionomycin), % at 10 µM; hit rate 2% among 2,300; AID 652231;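 active means duplicate-averaged calcium signal over 20% of the ionomycin maximum, relative to buffer baseline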;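 further: each well's signal is peak minus trough fluorescence divided by its pre-addition baseline; 0% = buffer wells and 100% = ionomycin wells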
YFP-HEK293 quench: acts in parental YFP-HEK293 cells lacking TMEM16A, counter-screen; shares compounds with ANO1 block; iodide YFP quench, ionomycin; YFP ratio F(max-min)/F0 at 10 µM; 2,300 tested, under 10 active;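 active means yellow fluorescent protein signal ratio exceeding the buffer control mean by over 5 SD of those controls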;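 further: ratio is mean of duplicate wells from kinetic YFP trace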
ClC-1 rat inh: selectivity of TMEM16A inhibitors: inhibition of rat ClC-1 chloride channel; CHO ClC-1-YFP, iodide influx fluorescence quench; iodide control reads 0, buffer control 100; ratio percent, % at 10 µM; 2,300 tested, under 10 active; AID 652236; shares compounds with ANO1 block;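 active means duplicate-mean ratio percent above the mean of iodide-only control wells, which defines zero, plus 5 of their SD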;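 further: higher percent means stronger block of ClC-1 iodide influx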
Target sequence (P35524 whole entry, looked up): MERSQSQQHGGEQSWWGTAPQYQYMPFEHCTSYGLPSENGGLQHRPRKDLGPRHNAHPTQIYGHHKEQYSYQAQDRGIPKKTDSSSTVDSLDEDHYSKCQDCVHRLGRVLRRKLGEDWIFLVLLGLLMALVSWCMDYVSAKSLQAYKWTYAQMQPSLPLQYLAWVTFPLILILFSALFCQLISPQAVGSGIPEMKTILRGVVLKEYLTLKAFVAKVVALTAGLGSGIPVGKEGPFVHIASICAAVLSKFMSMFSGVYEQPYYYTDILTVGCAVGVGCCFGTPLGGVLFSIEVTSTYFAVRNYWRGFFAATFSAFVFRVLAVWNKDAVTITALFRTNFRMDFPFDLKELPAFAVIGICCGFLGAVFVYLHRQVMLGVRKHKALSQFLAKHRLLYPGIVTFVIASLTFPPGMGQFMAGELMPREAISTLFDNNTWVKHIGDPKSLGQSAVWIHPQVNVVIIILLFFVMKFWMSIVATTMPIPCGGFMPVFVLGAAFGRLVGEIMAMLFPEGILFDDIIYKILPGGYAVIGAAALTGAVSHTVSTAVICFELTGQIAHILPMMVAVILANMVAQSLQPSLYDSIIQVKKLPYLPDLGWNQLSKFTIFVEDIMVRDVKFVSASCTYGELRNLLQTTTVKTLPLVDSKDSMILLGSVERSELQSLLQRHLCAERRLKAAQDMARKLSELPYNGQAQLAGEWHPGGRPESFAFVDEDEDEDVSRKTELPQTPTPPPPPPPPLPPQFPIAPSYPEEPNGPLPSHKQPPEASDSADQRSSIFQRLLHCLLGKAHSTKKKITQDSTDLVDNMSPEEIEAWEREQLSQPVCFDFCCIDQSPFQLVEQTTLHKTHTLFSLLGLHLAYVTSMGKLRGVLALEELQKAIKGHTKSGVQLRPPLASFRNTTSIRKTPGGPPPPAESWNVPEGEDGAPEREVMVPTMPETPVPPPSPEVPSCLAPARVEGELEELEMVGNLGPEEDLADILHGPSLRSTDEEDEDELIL
Active calls of the source: *; ! = a repeat was not active. A selection: hits, their analogues and other compounds. The true share with any hit is near 3%.

For CC(C)(CNC(=O)c1ccc([N+](=O)[O-])c(Cl)c1)CNC(=O)c1ccc([N+](=O)[O-])c(Cl)c1 the results were SR-BI uptake up -33, TMEM16A act inactive, FID counter 3, Kir21 inh -0.32, ANO1 block 100*, SR-BI DiI inh 33, TMEM16A reconf inactive, TMEM16A Ca cntr inactive, YFP-HEK293 quench -0.82 and ClC-1 rat inh -16.
Screening CC(C)[C@@H](C(=O)N[C@@H](Cc1ccccc1)C(=O)O)N1C(=O)N2CCc3c([nH]c4ccccc34)[C@@]2(C)C1=O returned SR-BI uptake up 5, TMEM16A act inactive, FID counter -19, Kir21 inh 0.27, ANO1 block inactive and SR-BI DiI inh -5.
CCN(CC)C(=O)c1sc2nc(-c3cccs3)cc(-c3cccs3)c2c1N was read as TMEM16A act inactive, FID counter -14, Kir21 inh -0.06, ANO1 block inactive, TMEM16A reconf inactive, TMEM16A Ca cntr inactive, YFP-HEK293 quench -0.6 and ClC-1 rat inh 24.
For COc1ccc(C)cc1-n1nnnc1SCc1csc(C)n1 the results were SR-BI uptake up 24, TMEM16A act inactive, FID counter -11, Kir21 inh -3.3, ANO1 block inactive and SR-BI DiI inh -24.
Screening c1ccc(CNc2ncnc3ccccc23)cc1 returned SR-BI uptake up -17, TMEM16A act inactive, FID counter -2, Kir21 inh -0.18, ANO1 block 25*!, SR-BI DiI inh 17, TMEM16A reconf inactive, TMEM16A Ca cntr inactive, YFP-HEK293 quench -1.2 and ClC-1 rat inh -17.
Screening COc1cccc(-c2nc(CS(=O)(=O)CC(=O)Nc3ccccc3Br)c(C)o2)c1 returned TMEM16A act inactive, FID counter -36, Kir21 inh 0.05 and ANO1 block inactive.
For COc1cccc(CN2C(=O)[C@@H]3Cc4c([nH]c5ccccc45)C(C)(C)N3C2=O)c1 the results were SR-BI uptake up -69, TMEM16A act inactive, Kir21 inh -0.46, ANO1 block 25*, SR-BI DiI inh 69, TMEM16A reconf 18%*, TMEM16A Ca cntr inactive, YFP-HEK293 quench -1.1 and ClC-1 rat inh -8.
Screening N#Cc1c(C(F)(F)F)cc(-c2ccc(Cl)cc2)[nH]c1=O returned TMEM16A act inactive, FID counter -20, Kir21 inh 0.63, ANO1 block 100*, SR-BI DiI inh -20, TMEM16A reconf 28%*, TMEM16A Ca cntr inactive, YFP-HEK293 quench -0.84 and ClC-1 rat inh -20.
Screening Cc1ccc(C(=O)COC(=O)CCC(=O)Nc2cccc(Cl)c2)cc1[N+](=O)[O-] returned SR-BI uptake up -18, TMEM16A act inactive, FID counter 2, Kir21 inh 1.1, ANO1 block 100*, SR-BI DiI inh 18, TMEM16A reconf inactive, TMEM16A Ca cntr inactive, YFP-HEK293 quench -0.91 and ClC-1 rat inh -14.
For O=C(Nc1ccc2c(c1)C(=O)N(CC1CCCO1)C2=O)c1cccc(Br)c1 (stereo unspecified) the results were SR-BI uptake up -42, TMEM16A act inactive, FID counter 5, Kir21 inh -0.49, ANO1 block 100*, SR-BI DiI inh 42, TMEM16A reconf 24%*, TMEM16A Ca cntr inactive, YFP-HEK293 quench -0.99 and ClC-1 rat inh -8.
`Nc1c(C(=O)Nc2nccs2)sc2nc(-c3cccs3)cc(C(F)(F)F)c12` gave SR-BI uptake up -61, TMEM16A act inactive, FID counter -1, Kir21 inh 0.01, ANO1 block inactive, SR-BI DiI inh 61, TMEM16A reconf inactive, TMEM16A Ca cntr inactive, YFP-HEK293 quench -0.64 and ClC-1 rat inh 39.
O=C(Nc1ccc(OCC(=O)N2CCOCC2)cc1)c1ccccc1F was read as SR-BI uptake up 10, TMEM16A act inactive, FID counter -9, Kir21 inh -1.5, ANO1 block inactive and SR-BI DiI inh -10.
Screening O=C(NC1CC1)c1cccc(S(=O)(=O)N2CCOCC2)c1 returned SR-BI uptake up 18, TMEM16A act inactive and SR-BI DiI inh -18.
`Oc1ccc(N2CCN(c3ncnc4sc(-c5ccccc5)cc34)CC2)cc1` gave SR-BI uptake up -36, TMEM16A act inactive, FID counter -13, Kir21 inh 0.41 and SR-BI DiI inh 36.
Screening CCCCCC1CCC(c2n[nH]c(=S)n2C)CC1 (stereo unspecified) returned SR-BI uptake up -18, TMEM16A act inactive, FID counter -31, Kir21 inh -0.02, ANO1 block inactive and SR-BI DiI inh 18.
`Cc1sc2c(=O)n3c(nc2c1C(=O)NCCCN1CCOCC1)CCCCC3` gave SR-BI uptake up 14, TMEM16A act inactive, FID counter 11, Kir21 inh -0.26, ANO1 block 100*, SR-BI DiI inh -14, TMEM16A reconf inactive, TMEM16A Ca cntr inactive, YFP-HEK293 quench -0.95 and ClC-1 rat inh -10.
Screening COc1cccc(CN(C)C(=O)CN2C(=O)NC(c3ccccc3)(c3ccccc3)C2=O)c1OC returned SR-BI uptake up 23, TMEM16A act inactive and SR-BI DiI inh -23.
Screening CCN(CC)C(=O)CSc1nnc(COc2ccccc2)n1CC returned SR-BI uptake up 15, TMEM16A act inactive, FID counter -17, Kir21 inh -0.27, ANO1 block 25*, SR-BI DiI inh -15, TMEM16A reconf inactive, TMEM16A Ca cntr inactive, YFP-HEK293 quench -0.94 and ClC-1 rat inh -10.
